Results as given in ChEMBL document CHEMBL2424539, “Identification, synthesis and evaluation of substituted benzofurazans as inhibitors of CREB-mediated gene transcription” (Bioorg Med Chem Lett, 2013).

Assays:
[1] = Inhibition of CREB (unknown origin)-mediated gene transcription in HEK293T cells preincubated for 30 mins followed by forskolin addition measured after 5 hrs by luciferase reporter gene assay; assay type: cell-based; conditions: Homo sapiens, HEK-293T
Summary of the method: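 HEK 293T cells transfected with CRE-RLuc (RLuc driven by three tandem CRE copies), treated with graded compound concentrations for 30 min, then stimulated with forskolin (10 μM) for another 5 h. Cells lysed and RLuc activity read, normalized to protein (RLU/μg protein). Stocks in DMSO (one in DMF). IC50 in μM, mean ± SD of at least two independent experiments run in triplicate; top concentration 50 or 100 μM.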

[2] = (§1) Inhibition of CREB-KID/CBP-KIX domain interaction (unknown origin) after 20 hrs by luciferase reporter gene assay; set-up: species or system Homo sapiens
Summary of the method: (§2)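 Split Renilla luciferase complementation assay: RLucC-KIX and KID-RLucN fusions mixed with graded compound concentrations at 4 °C for 20 h, then residual RLuc activity measured. Stocks in DMSO (one in DMF). IC50 in μM, mean ± SD of at least two independent experiments run in duplicate; top concentration 50 or 100 μM.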

[3] = Inhibition of Herpesvirus VP16-CREB (unknown origin)-mediated gene transcription in HEK293T cells by luciferase reporter gene assay; assay type: cell-based; conditions: HEK-293T
Summary of the method: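 HEK 293T cells cotransfected with VP16-CREB plus CRE-RLuc, treated with graded compound concentrations without forskolin stimulation, then lysed and RLuc activity read and normalized to protein (RLU/μg protein). IC50 in μM, mean ± SD of at least two independent experiments run in triplicate; top concentration 50 or 100 μM.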

HEK-293T [4] = assay: Selectivity ratio of IC50 for Herpesvirus VP16-CREB (unknown origin)-mediated gene transcription in HEK293T cells to IC50 for CREB (unknown origin)-mediated gene transcription in HEK293T cells; assay type: cell-based
Homo sapiens = species on record: Homo sapiens; assay: as §1; summary of the method: as §2
HEK-293T [5] = assay: Selectivity ratio of IC50 for CREB (unknown origin)-mediated gene transcription in HEK293T cells to IC50 for CREB-KID/CBP-KIX domain interaction (unknown origin); assay type: cell-based; conditions: Homo sapiens

SMILES | IC50 [1] [µM] | IC50 [2] [µM] | IC50 [3] [µM] | Ratio IC50 (HEK-293T [4]) | inhibition (Homo sapiens) | Ratio IC50 (HEK-293T [5])
O=[N+]([O-])c1cc(NCc2cccc3nonc23)ccc1Cl | > 50 | > 50 |  |  |  | 
Nc1ccc(Nc2ccc(Cl)cc2)c2nonc12 | 50 | 50 | > 50 |  |  | 
O=[N+]([O-])c1ccc(Sc2cccc[n+]2[O-])c2nonc12 | 2.09 | 0.36 | 6.14 | 3 | Dose-dependent effect | 
O=[N+]([O-])c1ccc(CNc2ccc(Cl)cc2)c2nonc12 | > 50 | 13.1 |  |  |  | 
O=[N+]([O-])c1ccc(Nc2ccc(Cl)cc2)c2nonc12 | 13.7 | 7.14 | > 100 |  |  | 2
O=[N+]([O-])c1ccc(Sc2ccccn2)c2nonc12 | 9.42 | 0.41 | 13.2 |  |  | 
O=C(Nc1ccc(Cl)cc1)c1ccc([N+](=O)[O-])c2nonc12 | > 50 | 0.17 |  |  |  | 
